Assay results of several laboratories.
Compare with care: the assays were run in different laboratories.
Target: TRAF2 and NCK-interacting protein kinase (TNIK, Homo sapiens, UniProt Q9UKE5)

SMILES	test	setting	endpoint	result
Cc1sc(C(=O)NC2COC2)cc1-n1cc(NC(=O)Nc2c(F)cccc2Cl)cn1	enzyme activity, inhibitor	10 µM	remaining activity	94.5%
CC1(C)NC(=O)c2[nH]c3c(Cl)c(Cl)ccc3c2C1C#N (centres unmarked)	thermal stability, DSF	10 µM	ΔTm	0 °C
CCC(=O)N[C@H]1CC[C@@H](C(=O)N(C)c2ccc(-c3nc4ccccc4o3)cc2)C1	cell-free assay, competition with immobilised ligand	1 µM	remaining binding	100%
CCC1(CC)NC(=O)c2c(c3ccc(Cl)c(Cl)c3n2C)C1C#N (centres unmarked)	thermal stability, DSF	10 µM	ΔTm	0.3 °C
Cn1cnc(Br)c1C1=CN(c2ncnc3[nH]cnc23)CCS1	enzyme activity, inhibitor, radiometric	50 nM	inhibition	21.5%
Cn1c2c(c3ccc(Cl)c(Cl)c31)C(C#N)C(C)(C)NC2=O (centres unmarked)	thermal stability, DSF	10 µM	ΔTm	-0.4 °C
c1ccc(CNc2nc(N3CCOc4ccccc43)nc3c2CCCC3)cc1	target engagement in cells, inhibitor, chemoproteomics	20 mM	inhibition	-8%
CN1CCC2(CC1)NC(=O)c1c(c3ccc(Cl)c(Cl)c3n1C)C2C#N (racemic)	thermal stability, DSF	10 µM	ΔTm	0 °C
CS(=O)(=O)Nc1cccc(-c2csc(NC(=O)CSc3nc4nccnc4c(=O)n3CCc3ccccc3)n2)c1	enzyme activity, inhibitor	10 µM	inhibition	-2%
Nc1ncnc2occ(-c3ccc(NC(=O)Nc4cc(C(F)(F)F)ccc4F)cc3)c12	cell-free assay, inhibitor	20 µM	remaining signal	6.9%
O=C(N[C@H]1CCCCC/C=C\C2C[C@@]2(C(=O)O)NC(=O)[C@@H]2C[C@@H](Oc3ccncc3)CN2C1=O)OC1CCCC1 (some centres unmarked)	binding, competition with immobilised ligand	1 µM	remaining binding	78%
CCN1CCC2(CC1)NC(=O)c1c(c3ccc(Cl)c(Cl)c3n1C)C2C#N (racemic)	thermal stability, DSF	10 µM	ΔTm	0 °C
C[C@@H]1CN(c2cc(-c3nn(C)c4ccc(OC5(C)CC5)cc34)ncn2)C[C@H](C)O1	cell-free assay, competition with immobilised ligand	1 µM	remaining binding	80%
CN1CC(Oc2cnc(C#N)cc2-c2ccn3nc(NC(=O)C4CC4)cc3c2)C1	enzyme activity, inhibitor	1 µM	inhibition	29%
CN1CCN(c2cnc3c(C4CCN(C(=O)c5ccc(OC(F)(F)F)cc5N)CC4)ncnc3c2)CC1	cell-free assay, competition with immobilised ligand	1 µM	remaining binding	100%
Cc1ccc(C(=O)Nc2ccc(CN3CCN(C)CC3)c(C(F)(F)F)c2)cc1C#Cc1cnc2cccnn12	enzyme activity, inhibitor	23.5 nM	remaining activity	34%
Cn1nc(C(=O)NCc2ccc(C(=O)O)cc2)cc1-c1ccc2[nH]ccc2c1	cell-free assay, competition with immobilised ligand	0.1 µM	remaining binding	97%
Cn1c2c(c3ccc(Cl)c(Cl)c31)C(C#N)C1(CCN(C(=O)OC(C)(C)C)CC1)NC2=O (racemic)	thermal stability, DSF	10 µM	ΔTm	-0.1 °C
CS(=O)(=O)c1cc(C2(NC(=O)c3cncc4c3cnn4-c3ccc(F)cc3)CC2)ccn1	cell-free assay, competition with immobilised ligand	1 µM	remaining binding	95%
O=C(Nc1cnn(-c2csc(C(=O)NC3COC3)c2)c1)Nc1ccccc1Cl	enzyme activity, inhibitor	5 µM	remaining activity	53.2%
